Screens as filed in PubChem BioAssay.
S100A4 MyoIIA: blocks human S100A4 binding to myosin IIA peptide; P26447; S100A4/TAMRA-MyoIIA peptide fluorescence polarization; inhibition, % at 10.7 µM; actives 0.14% (n = 360,000); AID 652163;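 active = mean inhibition of at least 70% across replicates, with every replicate also reaching that level; inconclusive = mean inhibition reaches 70% but some replicates fall short; inactive = mean inhibition below 70%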
Target sequence (P26447 whole entry, looked up): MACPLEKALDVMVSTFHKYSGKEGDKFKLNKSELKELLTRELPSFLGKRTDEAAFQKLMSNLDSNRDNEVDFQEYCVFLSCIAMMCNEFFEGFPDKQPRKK
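Compound dosing: one dose per compound; test system: human S100A4 monomer with TAMRA-labelled myosin IIA peptide; probe or stimulus: TAMRA-labelled myosin IIA heavy-chain peptide probe, 5 nM; medium: HEPES buffer with Ca2+, pH 7.2; schedule: 5 min incubation before reading; benchmarks: neutral control DMSO, positive control TFP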
XiGFP reactiv: X-chromosome reactivation activator | XiGFP mouse fibroblasts, % GFP-positive cells imaging, 3 d; cells co-treated with 5-aza-dC sensitizer; scaled so ellipticine positive control = 100% | activation, % at 7.58 µM | actives 0.055% (n = 360,000) | AID 743238;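 active = mean normalized replicate activation at least 10% and every replicate at or above 10%; inconclusive = only one of the two criteria met; inactive = mean below 10% and not all replicates reach 10%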;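 note: 0% = median of on-plate neutral control wells and 100% = ellipticine 6 µM median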
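System: SV40-immortalized XiGFP fibroblast cells, line 68-5-11 / Incubation: 3-day compound exposure, then 15 min fixation at room temperature / Compound: single concentration per compound, delivered by pin transfer / Buffer or medium: DMEM plus 5-aza-dC sensitizer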
E-selectin induc: E-selectin induction on HUVECs. activation, % at 7.58 µM. actives 0.37% (n = 260,000). HUVEC E-selectin immunofluorescence imaging; normalized: neutral wells 0, TNF-alpha wells 100. P16581. AID 686992;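 active = mean E-selectin-positive cell signal at least 10% of the positive control, reached in at least 60% of replicates, without over 20% cell loss; inconclusive = no rule given, readout overlaps actives, possibly toxicity-flagged; inactive = the rest, including those meeting only one limit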
Target sequence (P16581 whole entry, looked up): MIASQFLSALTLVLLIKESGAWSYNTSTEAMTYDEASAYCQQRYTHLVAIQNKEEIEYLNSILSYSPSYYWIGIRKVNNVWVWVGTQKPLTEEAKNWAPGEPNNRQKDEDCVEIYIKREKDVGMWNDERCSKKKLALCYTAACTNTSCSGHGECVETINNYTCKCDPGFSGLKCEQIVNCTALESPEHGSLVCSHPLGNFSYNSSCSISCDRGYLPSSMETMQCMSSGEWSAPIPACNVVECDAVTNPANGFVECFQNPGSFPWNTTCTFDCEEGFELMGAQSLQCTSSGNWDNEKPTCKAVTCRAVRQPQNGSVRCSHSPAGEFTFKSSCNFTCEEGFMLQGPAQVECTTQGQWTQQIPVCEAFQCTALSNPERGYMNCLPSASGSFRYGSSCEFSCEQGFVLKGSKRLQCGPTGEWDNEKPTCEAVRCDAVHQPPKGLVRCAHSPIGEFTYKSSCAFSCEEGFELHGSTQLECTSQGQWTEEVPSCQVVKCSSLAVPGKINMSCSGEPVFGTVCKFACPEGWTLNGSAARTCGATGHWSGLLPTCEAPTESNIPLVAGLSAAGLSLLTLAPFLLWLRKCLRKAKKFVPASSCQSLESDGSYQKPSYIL
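Test system: HUVEC | Signal: Immunofluorescence imaging | Read-out: Percent E-selectin-positive cells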
DENV2 CPE: DENV2-induced cell death inhibition | DENV2-infected cells, cytopathic effect rescue, plate reader | AID 651640 | actives 1.7% (n = 350,000) | CPE inhibition, % at 9.99 µM; in the data active = CPE inhibition above about 20%, passing the limit was not always enough; inconclusive = no clear call, values can overlap the other calls; tested in BHK-21 cells;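 note: 0% = median of neutral control wells and 100% = median of positive control wells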
Numbers without * were called inactive; ? = inconclusive; . = no result shown; ! = repeats disagree. Hits are enriched below; roughly 2% of the tested compounds scored in any of these assays.

SMILES	S100A4 MyoIIA	XiGFP reactiv	E-selectin induc	DENV2 CPE
Cc1ccc(S(=O)(=O)Nc2cccc3c2O[C@@H](CN(C)C(=O)NC(C)C)[C@@H](C)CN([C@H](C)CO)C3=O)cc1	1.4	-0.3	1.1	43.3*
C[C@@H]1CN([C@@H](C)CO)C(=O)Cc2cc(N(C)C)ccc2O[C@@H]1CN(C)Cc1ccc(C(=O)O)cc1	-15.4	0.3	0.1	33.2*
CCN(Cc1ccccc1)c1ccccc1	-2.5	.	.	37.4*
C[C@@H]1CCCCO[C@@H](CN(C)S(=O)(=O)c2cccs2)[C@H](C)CN([C@H](C)CO)C(=O)c2cc(NC(=O)Nc3ccccc3)ccc2O1	-0.1	0.0	.	60.3*
C=CC[C@H](CC(=O)NCCO)C(=O)N[C@H](COC(=O)[C@@H](CC=C)Cc1ccc(F)cc1)C(C)(C)C	-0.7	0.0	-0.3	9.4
O=C(C[C@@H]1CC[C@H]2[C@@H](COC[C@H](O)CN2C(=O)Nc2ccc(F)cc2)O1)NC1CCC1	.	-0.1	0.1	0.0
C[C@H](CO)N1C[C@H](C)[C@H](CN(C)C)Oc2ccc(NS(=O)(=O)c3ccccc3)cc2CC1=O	94.8*	0.1	-14.0	3.8
Cc1ccccc1C1c2[nH]c3ccccc3c2C[C@H]2C(=O)N(C3CC3)CC(=O)N12 (stereo partly drawn)	-1.0	0.4	54.8*	4.5
O=C(NCc1cccs1)C1(S(=O)(=O)c2ccccc2)CC=CC1	-3.5	0.0	-0.2	-19.4
Cc1noc(C)c1NC(=O)Nc1ccc2c(c1)C(=O)N([C@H](C)CO)C[C@@H](C)[C@H](CN(C)Cc1ccccc1)OCCCC[C@@H](C)O2	-7.2	0.0	-0.1	7.6
CCCCCCc1ccc(N2C[C@H](CCCCC)[C@@H](CC(=O)NCc3ccc(OC)cc3)C2=O)cc1	-3.4	0.0	.	94.7*
COc1ccc([C@H]2C[C@@H](O)C[C@@H](CCn3cc(-c4ccccc4)nn3)O2)cc1	25.2	0.0	0.0	-9.7
CN1C(=O)c2cc(NC(=O)c3cccc(C(F)(F)F)c3)ccc2OC[C@@H]2O[C@@H](CC(=O)O)CC[C@H]21	-3.0	0.1	0.1	-3.3
CO[C@H]1CN(C)C(=O)c2cc(NC(=O)c3cnccn3)ccc2OC[C@H](C)NC[C@@H]1C	12.6	0.1	-0.2	0.5
CCN(CC)c1ccc(S(=O)(=O)N2CCOCC2)cc1NC(=O)CN1C(=O)NC2(CCCC2)C1=O	-1.6	0.1	62.6*	-2.2
CC(C)(C)OC(=O)N[C@@H](COCc1ccccc1)C(=O)N[C@@H](CO)[C@H](O)[C@@H]1C[C@@H]1C(=O)NC1CC1	-10.5	0.0	-0.1	-12.2
COCCNC(=O)C1(C)CCCN(C(=O)c2ccc(C(F)(F)F)cc2)C1 (stereo not drawn)	-3.0	0.3	0.1	50.1*
CN1C(=O)c2cc(NS(=O)(=O)c3ccc(Cl)cc3)ccc2OC[C@@H]2O[C@H](CC(=O)N3CCc4ccccc4C3)CC[C@H]21	-6.5	0.3	-0.1	39.9*
CC(C)NC(=O)N(C)C[C@@H]1OCc2cn(nn2)CCCC(=O)N([C@@H](C)CO)C[C@@H]1C	.	-0.3	-0.1	.
O=C1CC(c2ccc(F)cc2)C(n2cncn2)C(O)=C1C1NCCc2ccccc21 (stereo not drawn)	-0.2	0.2	11.0	2.8
CCCNC(=O)N(C)C[C@H]1Oc2ncc(C3=CCCC3)cc2C(=O)N([C@@H](C)CO)C[C@H]1C	-12.9	-0.8	0.3	3.7
Cc1cccc(S(=O)(=O)N2CC[C@@H]3[C@H](CO)Nc4ccc(C#Cc5ccc(F)cc5)cc4[C@@H]32)c1	97.4*	0.2	-0.8	-0.4
Cc1ccsc1/C=C1/SC(=O)N(CC(=O)N2CCCC2)C1=O	5.4	0.0	-0.7	-1.8
C[C@H](CO)N1C[C@H](C)[C@@H](CN(C)S(C)(=O)=O)Oc2ccc(NS(=O)(=O)c3ccc(F)cc3)cc2CC1=O	2.5	-1.2	0.0	-5.5
O=C1N(Cc2cccc(Cl)c2)C[C@@H]2C[C@@H](c3ccco3)N3CCC[C@@]123	-9.1	0.0	.	1.1
SMILES	S100A4 MyoIIA	XiGFP reactiv	E-selectin induc	DENV2 CPE
COc1ccc(S(=O)(=O)Nc2cccc3c2O[C@H](CN(C)C(=O)Nc2cccc4ccccc24)[C@@H](C)CN([C@H](C)CO)C3=O)cc1	.	-1.0	27.6*	.
C[C@H]1CN([C@@H](C)CO)C(=O)Cc2cc(NC(=O)Nc3ccc4c(c3)OCO4)ccc2O[C@H]1CN(C)CC1CCCCC1	2.4	0.2	-0.4	-3.2
CN1C(=O)c2cc(NC(=O)c3cccc(F)c3)ccc2OC[C@H]2O[C@H](CC(=O)NCC3CCCCC3)CC[C@@H]21	-4.2	0.0	0.0	12.5
C/C=C/c1ccc2c(c1)O[C@H](CN(C)C(=O)NC(C)C)[C@@H](C)CN([C@@H](C)CO)S2(=O)=O	3.9	-1.0	-0.7	1.1
C=CCn1nc2ccccc2c1OCCO	2.4	0.1	0.1	-17.6
Cc1ccc(NC(=S)c2ccc(N(C)C)cc2)cc1	.	-0.1	-0.1	.
CC(=C/c1ccccc1)/C=N/Nc1nc(N2CCCCC2)nc(N2CCCCC2)n1	2.3	-0.1	0.6	63.6*
O=C(Nc1ccc2c(c1)OCCO2)c1cccc(C(=O)Nc2ccc3c(c2)OCCO3)c1	-5.7	0.1	.	26.0*
C[C@@H]1CCCCO[C@H](CN(C)S(=O)(=O)c2cccs2)[C@H](C)CN([C@@H](C)CO)C(=O)c2cc(NC(=O)Nc3ccccc3)ccc2O1	-43.5	0.2	.	-5.3
Cc1noc(C)c1NC(=O)Nc1ccc2c(c1)C(=O)N([C@@H](C)CO)C[C@H](C)[C@@H](CN(C)C(=O)NC1CCCCC1)OCCCC[C@H](C)O2	-0.2	-0.1	0.3	21.2*
COc1cccc(-c2ccc3c(c2)[C@H]2[C@H](CCN2C(=O)c2ccc4c(c2)OCO4)[C@H](CO)N3C)c1	98.0*	-0.1	-0.6	-27.6
COc1ccc(S(=O)(=O)Nc2ccc3c(c2)C(=O)N([C@@H](C)CO)C[C@@H](C)[C@@H](CN(C)S(=O)(=O)c2ccc(Cl)cc2)OCCCC[C@H](C)O3)cc1	-2.4	0.1	0.0	35.4*
O=C(CN1CCN(S(=O)(=O)c2cc(Br)ccc2Br)CC1)NCc1ccccc1Cl	10.6	0.0	-1.3	0.0
C[C@@H]1CN([C@@H](C)CO)C(=O)c2cccc(NC(=O)C3CC3)c2O[C@H]1CN(C)Cc1ccccc1	-2.8	-0.2	51.8*	2.2
CC(C)NC(=O)N(C)C[C@H]1OCc2cnnn2CCCC(=O)N([C@H](C)CO)C[C@@H]1C	1.4	-0.1	0.1	91.8*!
C[C@H](CO)N1C[C@H](C)[C@@H](CN(C)Cc2ccc(C(=O)O)cc2)Oc2ccc(NC(=O)Nc3ccc(F)cc3)cc2CC1=O	3.5	1.2	38.1*	-0.7
C=CCNC(=O)c1ccc(Cn2cc(C(F)(F)F)ccc2=O)cc1	-2.4	0.0	.	1.0
C[C@]1(C(=O)NCc2ccccc2)c2ccccc2C(=O)N(Cc2ccc(OC(F)(F)F)cc2)[C@H]1c1ccc(CO)cc1	1.2	.	.	-8.7
CCOC(=O)N(C)C[C@@H]1OCc2cnnn2CCCC(=O)N([C@@H](C)CO)C[C@@H]1C	-6.1	-0.1	-0.2	70.1*!
Cc1noc(C)c1NC(=O)N(C)C[C@H]1OCCCC[C@H](C)Oc2ccc(NC(=O)NC3CCCCC3)cc2C(=O)N([C@@H](C)CO)C[C@@H]1C	4.8	0.0	.	27.7*
CCOC(=O)c1cc2c(=Cc3ccc(N(C)C)cc3)c3ccccc3n2[n+]1C	-109.3	0.0	138.7*	34.9*
C[C@H](CO)N1C[C@H](C)[C@@H](CN(C)CC2CCCCC2)Oc2ccc(NC(=O)Nc3ccc4c(c3)OCO4)cc2CC1=O	0.8	0.1	-0.2	29.3*
